# Screening results (PubChem)
# INS promoter inh: TRM-6 insulin promoter activity inhibition | TRM-6 cells (human fetal islet line), insulin promoter-eGFP reporter, imaging; reporter expression induced with tamoxifen | AID 1273 | inhibition, % at 2 µM | 130,000 compounds, 0.9% hits;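 active means inhibition above the mean plus 3 SD, with well images judged a real hit on visual review, cut at about 60% in these data, passing the limit was not always enough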
# Dynein transport: dynein cargo transport inhibition; 3617.4 mouse cells, GR-EGFP nuclear translocation imaging; test concentration mostly 20 µM; stimulated with dexamethasone, 1 µM; stronger effect = lower value; AID 1381; 220,000 compounds, 0.47% hits; z-score, hits read low;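 active means plate z-score of nuclear minus cytoplasmic receptor signal below a set negative limit, without overly bright fluorescence or cell loss, cut at about -3.5 in these data, passing the limit was not always enough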;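 further: z-score of nuclear minus cytoplasmic ring GR-EGFP intensity difference per well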
#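 Medium: Induction medium lacking tetracycline, stripped serum | Probe or stimulus: 1.0 µM final dexamethasone stimulus | Schedule: 48 h induction, then 1 h compound, then 30 min agonist, 37 °C | Signal: Automated 10x imaging of fixed Hoechst-stained cells | Evaluation: Per-cell GR-EGFP intensity, nucleus versus surrounding cytoplasmic ring, well-averaged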
# Insulin prom up: MIN6 insulin promoter up-regulation; z-score at 5 µM; MIN6 insulin promoter-GFP reporter, high-content imaging; stronger effect = higher value; AID 1625; 190,000 compounds, 0.3% hits;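 active means z-score above 3 at 5 µM with at least 500 cells counted in the well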
# Autophagy HCS: alters autophagy in cells; MEF GFP-LC3 puncta imaging; test concentration mostly 10 µM; calls only at 10 µM (by protocol); 190,000 compounds, 0.98% hits;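 active means percentage of spot-positive cells more than 3 SD above its plate mean, without a fluorescence outlier flag or 80% toxicity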;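 further: spot-positive cell cutoff set from DMSO-treated cells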
# PERK inhibitor: human PERK inhibition, primary cell-based screen | 220,000 compounds, 0.17% hits | inhibition, % at 5.6 µM | CHO PERK-DD fusion, SEAP luminescence translation reporter | Q9NZJ5 | AID 1416;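 active means inhibition above the mean inhibition of all tested compounds plus 3 SD, set separately per screening campaign, cut at about 2.9% in these data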;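 further: PERK kinase domain activated by AP20187 dimerizer at 100 nM; 0% = DMSO with dimerizer and 100% = rapamycin at 8.4 µM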
# Target sequence (Q9NZJ5 whole entry, looked up, the tested form may be a part): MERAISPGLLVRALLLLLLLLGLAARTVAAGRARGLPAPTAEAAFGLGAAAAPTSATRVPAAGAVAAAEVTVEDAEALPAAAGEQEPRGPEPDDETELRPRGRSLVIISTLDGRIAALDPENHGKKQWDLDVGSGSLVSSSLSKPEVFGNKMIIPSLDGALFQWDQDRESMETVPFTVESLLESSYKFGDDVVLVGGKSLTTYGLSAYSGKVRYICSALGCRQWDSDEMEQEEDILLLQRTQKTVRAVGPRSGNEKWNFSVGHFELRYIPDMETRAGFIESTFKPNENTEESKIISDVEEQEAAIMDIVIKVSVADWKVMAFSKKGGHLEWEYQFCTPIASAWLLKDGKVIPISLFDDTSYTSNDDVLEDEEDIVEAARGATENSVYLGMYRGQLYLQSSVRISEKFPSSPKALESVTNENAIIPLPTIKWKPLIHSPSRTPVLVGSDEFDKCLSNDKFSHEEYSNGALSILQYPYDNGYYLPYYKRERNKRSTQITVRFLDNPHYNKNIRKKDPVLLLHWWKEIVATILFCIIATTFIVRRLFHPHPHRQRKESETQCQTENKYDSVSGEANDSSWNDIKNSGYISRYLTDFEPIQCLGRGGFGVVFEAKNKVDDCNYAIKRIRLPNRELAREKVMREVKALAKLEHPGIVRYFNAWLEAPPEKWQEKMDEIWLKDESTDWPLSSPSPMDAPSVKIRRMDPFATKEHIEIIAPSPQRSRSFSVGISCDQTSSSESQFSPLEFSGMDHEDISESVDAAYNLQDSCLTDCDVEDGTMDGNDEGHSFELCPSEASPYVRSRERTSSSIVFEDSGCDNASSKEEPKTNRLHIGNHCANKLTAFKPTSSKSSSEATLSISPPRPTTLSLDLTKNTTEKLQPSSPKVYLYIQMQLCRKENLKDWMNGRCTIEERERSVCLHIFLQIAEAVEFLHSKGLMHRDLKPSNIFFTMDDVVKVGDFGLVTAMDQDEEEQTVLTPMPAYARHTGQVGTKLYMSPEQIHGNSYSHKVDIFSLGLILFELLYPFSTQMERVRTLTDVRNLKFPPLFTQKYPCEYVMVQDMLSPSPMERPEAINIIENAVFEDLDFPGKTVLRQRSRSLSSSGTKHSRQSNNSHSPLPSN
# * = called active by the depositor; i = inactive; x = not tested or not shown; + = active, no number. A selection: hits, their analogues and other compounds. The true share with any hit is near 2.1%.
SMILES,INS promoter inh,Dynein transport,Insulin prom up,Autophagy HCS,PERK inhibitor
CCCCCCn1c(CN2CCC(C)CC2)nc2c1c(=O)n(C)c(=O)n2C,28.6,1.53,-0.81,i,-0.5
CCCCOc1ccc(Br)cc1/C(C)=N/NC1=NCCN1,-355.8,-0.32,x,+,-1.2
Cc1ccccc1NC(=O)NCCCN1CCCC1,0.0,-0.479,0.55,i,3.5*
O=C(CCCN1C(=O)c2ccccc2C1=O)NCCN1C(=O)S/C(=C\c2cccs2)C1=O,-2.7,-0.503,1.03,i,0.3
CCN(C(=O)c1cc2c(=O)[nH]c3ccc(C)cc3c2s1)c1ccc(OC)cc1,x,-0.506,-1.65,x,-1.2
Cc1ccc(NC(=O)CN(C)CC(=O)Nc2ccccc2Oc2ccccc2)cc1,x,0.885,-0.36,+,-0.6
CCc1ccc2c(c1)C1(NN=C(c3cccc4ccccc34)S1)C(=O)N2 (stereo not given),-381.2,-0.244,x,+,-0.1
CCN1/C(=C2\SC(=S)N(Cc3ccccc3)C2=O)Sc2ccccc21,x,0.226,-0.1,+,0.9
COc1cc(C(=O)NCCN2C(=O)S/C(=C\c3ccc(F)cc3)C2=O)ccc1OCC(=O)N1CCOCC1,x,0.224,-0.27,x,2.3
Cc1cc(C)c(NC(=O)c2ccc(CNS(=O)(=O)c3cc(C(F)(F)F)ccc3Cl)cc2)c(C)c1,-11.1,0.334,-0.57,i,-1.8
O=C(CCS(=O)(=O)c1ccc(Br)cc1)N1CCN(c2ccccc2Cl)CC1,21.4,-0.758,-1.57,i,-0.8
Cc1ccc(Nc2ncccc2C(N)=O)cc1,12.5,-0.56,0.94,i,-0.6
Cc1ccc(CN2CCN(/N=C/c3sccc3C)CC2)c(C)c1,23.3,1.85,0.47,i,0.1
CC(=O)N(C1=C(Cl)C(=O)c2ccccc2C1=O)C1CCCCC1,x,-6.01*,0.28,x,-0.9
Cc1cc(C(=O)CSc2nncs2)c(C)n1Cc1ccco1,x,-0.0581,0.74,i,0.9
O=C(c1cc(COc2ccc(F)cc2Cl)on1)N1CCCC(c2ccccc2)C1 (stereo not given),-41.7,-0.391,-0.12,+,0.4
O=C(O)c1cn(-c2ccc(F)c(F)c2)c2c(F)c(F)c(F)c(F)c2c1=O,33.3,-6.36*,-0.1,i,-1.1
CCn1cc(C(=O)O)c(=O)c2cc(S(=O)(=O)N(C)C)ccc21,55.6,1.48,x,i,3.2*
O=C(NCc1ccc2c(c1)OCO2)c1ccc2c(c1)OCO2,x,0.754,1.63,x,-0.3
O=C(Cn1cncn1)N/N=C/c1ccccc1O,x,-0.224,-0.21,x,1.8
CCC(C(=O)Nc1cc(C)on1)c1ccccc1 (stereo not given),70.0*,-0.674,0.26,i,1.0
CCC(CO)N=C1CC(C)(C)CC(=O)/C1=C(/O)CCCN1C(=O)c2ccccc2C1=O (stereo not given),33.3,1.76,-0.69,i,1.0
CC1(C)Cc2c(sc3nc[nH]c(=O)c23)CO1,100.0*,0.334,-0.06,i,0.7
CCC(CC)c1nc(NCCC(=O)O)c2ccccc2n1,x,3.73,-0.24,i,3.1*
O=C(CN1C(=O)COc2ccc(S(=O)(=O)N3CCOCC3)cc21)NCc1ccccn1,x,-0.778,1.48,x,3.5*
SMILES,INS promoter inh,Dynein transport,Insulin prom up,Autophagy HCS,PERK inhibitor
O=C(CC12CC3CC(CC(Br)(C3)C1)C2)OCCN1CCCCC1,-38.1,0.643,0.1,+,-0.4
O=C(NNc1cccc(Cl)n1)Nc1ccc(F)cc1,x,-0.171,1.05,i,-0.4
COCCNC(=O)NC12CC3(C)CC(C)(CC(C)(C3)C1)C2,-17.6,-1.17,-1.27,i,-0.3
COc1ccc(NC(=O)c2ccccc2NC(=O)CSc2ccc(Cl)cc2)cc1,23.3,-0.559,0.84,+,0.0
O=C(N/C(=C/c1cccs1)C(=O)N1CCOCC1)c1ccccc1,-7.1,-0.274,0.12,i,0.6
O=C(CC1(O)C(=O)N(Cc2cccc3ccccc23)c2ccccc21)c1cccnc1 (stereo not given),3.6,-0.97,x,+,-0.3
CNS(=O)(=O)c1cccc(C(=O)NCC(c2cccs2)N(C)C)c1 (stereo not given),73.3*,-0.237,0.18,i,-0.7
CCCCn1c(CN(C)Cc2ccccc2)nc2c1c(=O)n(C)c(=O)n2C,71.4*,1.14,-2.97,i,-1.1
CCN1C(=O)c2cccc3c(NS(=O)(=O)c4ccc(NC(C)=O)cc4)ccc1c23,-34.6,-0.895,0,i,0.3
S=C(Nc1ccccc1)N1CCN(c2ccc(N3CCOCC3)nn2)CC1,75.0*,-0.123,-0.4,i,0.7
O=C(CO/N=C/c1ccc(OC(F)F)cc1)NC1CCCCCC1,x,-0.296,0,+,0.7
COc1ccc(C(C#N)c2ccc(=O)[nH]n2)cc1 (stereo not given),-41.2,-0.22,-0.12,i,1.1
O=C(OCC(=O)N1CCN(C(=O)c2ccco2)CC1)c1ccccc1OCc1ccccc1,-26.7,-0.187,11.8*,i,-0.3
Cc1ccc2cc(CN(CCN3CCOCC3)Cc3nnnn3Cc3ccco3)c(=O)[nH]c2c1C,x,2.81,x,+,-0.5
O=C(N/N=C/C=C/c1ccccc1)NC1CCCCC1,x,0.369,-0.61,+,1.1
Cc1ccc(CNC(=O)/C=C/c2ccccc2Cl)cc1,6.7,1.26,-0.01,i,3.0*
COc1ccc(S(=O)(=O)N2CCOC2CNC(=O)C(=O)NCCc2ccc(OC)c(OC)c2)cc1 (stereo not given),18.8,0.331,0.09,+,-1.4
CC(=O)Nc1ccc(SCC(=O)Nc2cc(C)on2)cc1,x,0.881,0.19,i,1.0
CC(C(=O)Nc1cccnc1)C1Sc2ccccc2NC1=O (stereo not given),x,-0.147,0.28,i,1.3
Cc1cc(C)c(N2CCN(S(=O)(=O)N3CCCCCC3)CC2)c(C)c1,3.9,-0.423,-1.76,i,0.5
CCOC(=O)c1c(C)[nH]c(C(=O)N/N=C\c2ccccc2Cl)c1C,x,-0.373,-0.12,+,-0.2
CCCNc1ncccc1C(N)=O,60.6*,2.66,-0.5,i,0.6
Cc1ccc(CNC(=O)/C=C/c2c(Cl)cccc2Cl)cc1,5.3,-0.298,0.5,i,0.8
COc1ccc(C)cc1NC(=O)COC(C)=O,-15.2,-0.392,3.48*,i,0.9
COc1cccc(-c2cc(C(F)(F)F)c(C#N)c(=O)[nH]2)c1,x,-0.817,0.61,+,1.3
SMILES,INS promoter inh,Dynein transport,Insulin prom up,Autophagy HCS,PERK inhibitor
CCc1ccc(N2C(=O)/C(=C/c3cccs3)N(CC(=O)OC)C2=S)cc1,-22.2,-0.112,x,+,-0.8
CN1CCN(CC(O)(c2ccc(Cl)cc2)c2ccc(Cl)cc2)CC1,x,0.78,-1.92,+,-0.5
CCn1c(O)c(/C=N/N=C2CCCC2)c2ccc(C3=NNC(=O)CC3)cc21,x,-0.612,-0.53,i,0.3
CN1CCN(c2ccc(S(=O)(=O)N3CCCCC3)cc2NC(=O)c2ccc(F)cc2F)CC1,20.6,-0.221,0.16,i,-0.5
CCCN1CC(O)=C(C#N)C1=O,12.8,-0.193,-0.05,i,0.6
CCc1sc(C(=O)Nc2cccc(C(C)=O)c2)cc1C,-31.2,0.207,-0.53,i,-0.1
